Experimental data from different studies.
Each line is one published result; the experiments were not run side by side.
Cell line: RAW264.7

SMILES | assay | conditions | quantity | result
COc1ccc2c(c1)c(CC(=O)O)c(C)n2C(=O)c1ccc(Cl)cc1 | NO release, inhibitor, Griess | 24 h, LPS-stimulated | IC50 | 26.5 µM
COc1ccc(C[C@H](N)C(=O)N[C@H]2[C@@H](O)[C@H](n3cnc4c(N(C)C)ncnc43)O[C@@H]2CO)cc1 | cell growth or viability, resazurin | 72 h | IC50 | 1.54 µM
[H]/N=C(/NC)NCCC[C@H](N)C(=O)O | NO release, inhibitor, Griess | 250 µg/mL, 24 h, LPS-stimulated | inhibition | 97.1%
C=C1CC[C@@H]2[C@](C)(CO)[C@H](O)CC[C@@]2(C)[C@@H]1C/C=C1/C(=O)OC[C@H]1O | NO release, inhibitor, Griess | 24 h, LPS-stimulated | IC50 | 48.6 µM
[H]/N=C(/NC)NCCC[C@H](N)C(=O)O | NO release, inhibitor, Griess | LPS-stimulated | IC50 | 21.8 µM
C[C@@H]1C[C@H]2[C@@H]3CCC4=CC(=O)C=C[C@]4(C)[C@@]3(F)[C@@H](O)C[C@]2(C)[C@@]1(O)C(=O)CO | NO release, inhibitor, Griess | LPS-stimulated | IC50 | 13.1 µM
CCOc1ccc(Nc2c3c(nc4ccccc24)CCC3)cc1 | cell growth or viability, resazurin | 72 h | IC50 | 38.4 µM
C[C@]12C=CC(=O)C=C1CC[C@@H]1[C@@H]2[C@@H](O)C[C@@]2(C)[C@H]1CC[C@]2(O)C(=O)CO | NO release, inhibitor, Griess | 24 h, LPS-stimulated | IC50 | 0.2 µg/mL
